Results on six compounds are retold here after ChEMBL document CHEMBL1155689, “Evaluation of the total peroxyl radical-scavenging capacity of flavonoids: structure-activity relationships” (J Nat Prod, 2000).

Data set [1] in a line: Antioxidant scavenging activity against 2,2'-azobis-amidinopropane-induced peroxyl radicals assessed as total oxyradical scavenging capacity. The format is physicochemical. Set-up: unit not given here. The gist of the method: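 Peroxyl radicals from thermal homolysis of ABAP at 39 °C, with 0.1 mM KMBA and 10 mM ABAP (final) in 100 mM potassium phosphate, pH 7.4. Ethylene in the headspace was measured by GC at 12-min intervals over 60 min. TOSC = 100 − (∫sample/∫control area × 100). rTOSC is the slope of the TOSC vs concentration regression within the linear range.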

Data set [2] can be described thus: Antioxidant scavenging activity against 2,2'-azobis-amidinopropane-induced peroxyl radicals assessed as total oxyradical scavenging capacity relative to Trolox. The format is physicochemical. The gist of the method: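 Uses the same ABAP/KMBA ethylene-GC assay: 39 °C, 0.1 mM KMBA, 10 mM ABAP, pH 7.4 phosphate, 60-min time course. TOSC comes from the areas under the kinetic curves, and rTOSC from the slope of TOSC against concentration. Comparative TOSC (cTOSC) expresses each rTOSC relative to the Trolox benchmark.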

For `COc1ccc(-c2oc3cc(OC)c(OC)c(O)c3c(=O)c2OC)cc1OC` [ARTEMETIN], the Activity was 1.55 in data set [1] and 0.28 in data set [2].

`O=c1c(O)c(-c2ccc(O)c(O)c2)oc2cc(O)cc(O)c12` [QUERCETIN]: the Activity came to 40.32 in data set [1] and 7.17 in data set [2].

In the case of `COc1cc(-c2cc(=O)c3c(O)c(O)c(OC)c(OC)c3o2)ccc1O`, the Activity in data set [1] is listed as 8.53; in data set [2], 1.52.

For `Cc1c(C)c2c(c(C)c1O)CCC(C)(C(=O)O)O2` (stereo unspecified) [TROLOX], the Activity in data set [1] is given as 5.62.

As for `COc1cc(-c2cc(=O)c3c(O)c(OC)c(OC)c(OC)c3o2)ccc1O`, the Activity was 4.53 in data set [1] and 0.81 in data set [2].

Consider `C[C@@H]1O[C@@H](OC[C@H]2O[C@@H](Oc3c(-c4ccc(O)c(O)c4)oc4cc(O)cc(O)c4c3=O)[C@H](O)[C@@H](O)[C@@H]2O)[C@H](O)[C@H](O)[C@H]1O` [RUTIN], for which the figures for the Activity in data set [1] and in data set [2] were 28.96 and 5.15, respectively.
